Assay outcomes deposited in PubChem BioAssay by Sanford-Burnham Center for Chemical Genomics.
A selection: hits, their analogues and other compounds. The true share with any hit is near 4.1%.
UBC13 inh: inhibitors of human UBC13 polyubiquitin chain formation; inhibition, % at 20 µM; P61088; TR-FRET; AID 485273; hit rate 0.47% among 330,000; in the data active = inhibition above about 45%, passing the limit was not always enough
Target sequence (P61088 whole entry, looked up): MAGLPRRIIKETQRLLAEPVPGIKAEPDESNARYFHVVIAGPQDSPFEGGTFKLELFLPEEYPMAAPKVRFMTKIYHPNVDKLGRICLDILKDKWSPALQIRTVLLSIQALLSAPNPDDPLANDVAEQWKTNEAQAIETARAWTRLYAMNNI
Mdm2-MdmX inh: disrupts the human Mdm2-MdmX interaction | SaOS-2 split-luciferase Mdm2/MdmX complementation, luminescence | inhibition, % at 8 µM | hit rate 3% among 330,000;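 active = inhibition of at least 50% at 8 µM in the primary screen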
UPR CHOP act: activators of apoptotic arm of unfolded protein response (CHOP); activation, % at 10 µM; hit rate 0.34% among 330,000; AID 449763; CHO-CHOP luciferase reporter, UPR activation, luminescence; percent of tunicamycin response over DMSO baseline;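 active = at 10 µM dose, activation of 40% or more, normalized to positive control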;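 note: 100% = tunicamycin at 10 µg/mL and 0% = DMSO alone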
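Assay system: CHO-CHOP cells, stable luciferase reporter of PERK-eIF2a-CHOP signalling / Buffer or medium: F12 plus 10% serum / Compound dosing: one dose, 10 µM in 0.5% DMSO / Times: 6 h compound treatment, 37 °C / Technique: luciferase luminescence / Read-out: % reporter activation, DMSO baseline versus tunicamycin full activation / Benchmarks: tunicamycin and DMSO controls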
Apaf1 inhib: human Apaf-1 inhibition | O14727 | reconstituted apoptosome caspase-3 activity, DEVD-Rh110 fluorescence | inhibition, % at 20 µM | hit rate 0.71% among 330,000 | AID 489030; active = inhibition of at least 40% at 20 µM;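 note: plate controls were DMSO wells for no effect and DEVD-CHO caspase inhibitor wells for full effect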
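Material: reconstituted apoptosome with Apaf-1, cytochrome c, caspase-9, procaspase-3, dATP; medium: pH 7.5 Hepes buffer with CHAPS, BSA, DTT; also added: cytochrome c and DEVD-Rh110 substrate; timing: 30 min plus 50 min, RT; signal: Rh110 fluorescence intensity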
XBP1 UPR activ: activators of adaptive arm of unfolded protein response (XBP1). hit rate 0.33% among 330,000. CHO-XBP1 luciferase reporter, IRE1-XBP1 UPR activation, luminescence; percent of tunicamycin response, DMSO as zero. activation, % at 20 µM. AID 463104;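 active = versus positive control, 20 µM dose yields 30% or more activation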;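 note: 100% = tunicamycin at 10 µg/mL and 0% = DMSO only wells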
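Material: CHO-XBP1 cells stably carrying IRE1-XBP1-driven luciferase reporter / Amount: 1000 cells per well / Compound: 20 µM, 1% DMSO / Times: 6 h treatment, 37 °C / Detection: luciferase luminescence / Measure: % activation of reporter signal versus tunicamycin and DMSO controls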
XBP1 UPR conf: confirmation of adaptive unfolded protein response (XBP1) activators. shares compounds with XBP1 UPR activ. CHO-XBP1 IRE1-XBP1 luciferase reporter, luminescence. activation, % at 20 µM. hit rate 63% among 1,000. AID 485299;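 active = reporter signal at least 30% of the positive control's activation in two or more of four replicate wells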;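 note: plate controls were DMSO negative control for no effect and tunicamycin 10 µg/mL positive control for full effect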
Numbers without * were called inactive; · = no result given.

SMILES	UBC13 inh	Mdm2-MdmX inh	UPR CHOP act	Apaf1 inhib	XBP1 UPR activ	XBP1 UPR conf
Oc1ccc2ccccc2c1C=Nc1ccccc1-c1nc2ccccc2[nH]1	1	46	26	21	37*	5
CCCNC(=O)Cn1cnc2sc(C(=O)N3CCN(Cc4ccc5c(c4)OCO5)CC3)c(C)c2c1=O	1	21	0	4	1	·
Fc1ccc2cnc(CCO[C@H]3CCCCO3)cc2c1	-6	-10	-2	16	-4	·
O=C(CN1C(=O)/C(=C/c2ccc(Cl)cc2)SC1=S)NC1C=CS(=O)(=O)C1 (stereo unspecified)	-7	15	2	14	44*	3
CC1CCN(Cc2c(C(=O)N/N=C/c3ccc(C(F)(F)F)cc3)nnn2-c2nonc2N)CC1	-2	7	4	20	30*	40*
COc1ccc(CNc2nc(-c3ccccc3)nn2C(=O)c2ccc([N+](=O)[O-])cc2)cc1	-4	-15	6	-5	33*	1
COC(=O)CN(C)C(=O)c1ccc2nc(Cc3cccc(Cl)c3)oc2c1	-16	-52	10	1	-1	·
C/C=C(\C)C(=O)NCCN1C2=NC[C@H](Cc3ccccc3)N2C[C@@H]1Cc1ccc(OC)cc1	22	-18	2	39	-1	·
Cc1nn(Cc2ccccc2)c(C)c1NC(=O)CSc1nc(C2CC2)nc2c1cnn2-c1ccccc1	13	11	26	10	202*	333*
Cc1cc(C)c(/C=N/NC(=O)c2nnn(-c3nonc3N)c2CN2CCC(C)CC2)c(C)c1	-13	19	2	23	32*	6
CCOC(=O)c1sc(NC(=O)CN2C(=O)NC3(CCC(C)CC3)C2=O)c(C(=O)OCC)c1C (stereo unspecified)	0	29	12	-3	31*	24
CCN1CCn2c3c(c4cccc(C)c42)CCCC31 (stereo unspecified)	-2	10	3	-4	-3	·
CC(=O)c1cccc(CN2CCC(C(=O)Nc3ccc(Oc4cccnc4)cc3)CC2)c1	2	28	0	14	-4	·
C(=C\c1ccccn1)/c1cccnc1	-2	-6	5	2	-2	·
NC(=O)CC(NC(=O)Cc1cccc2ccccc12)c1ccc(NCCOc2ccccc2)c([N+](=O)[O-])c1 (stereo unspecified)	-30	13	2	14	48*	39*
CN1C(=O)/C(=N\OC(=O)c2cccc3ccccc23)c2ccccc21	-5	16	6	5	43*	5
Cc1cc(=O)oc2cc(OCC(=O)Nc3c(C)n(C)n(-c4ccccc4)c3=O)c(Cl)cc12	-4	17	-1	1	-2	·
CCOC(=O)Cc1csc(NC(=O)CCS(=O)(=O)Cc2ccccc2)n1	2	30	0	-7	-1	·
O=C(NC(=O)c1ccccc1)Nc1cccc(S(=O)(=O)N2CCCCC2)c1	-8	-13	6	-8	-2	·
Cc1cccnc1Nc1nc(-c2ccccc2)cs1	-4	-219	5	26	-4	·
CC(=O)N1CCN(c2ccc(NC(=O)c3ccc4c(c3)OCCO4)cc2Cl)CC1	2	16	4	-22	1	·
O=[N+]([O-])c1ccccc1Oc1ccc(S(=O)(=O)N2CCOCC2)cc1	16	10	1	-6	-2	·
Cc1ccc2c(c1)C(c1ccc(N3CCOCC3)cc1)=NNC(c1cccs1)=N2	-8	22	-2	11	62*	57*
O=C(c1ccc(S(=O)(=O)N2CCOCC2)cc1)N1CCN(c2ccccc2F)CC1	17	12	1	-18	-2	·
CCOC(=O)c1nnc(-c2ccc(C)cc2)nc1Oc1ccc(Cl)cc1Cl	-2	20	31	5	94*	124*
SMILES	UBC13 inh	Mdm2-MdmX inh	UPR CHOP act	Apaf1 inhib	XBP1 UPR activ	XBP1 UPR conf
COCCCn1c(=NC(=O)c2ccccc2)c(C#N)cc2c(=O)n3cccc(C)c3nc21	-21	24	3	4	43*	-2
O=[N+]([O-])c1cccc(NC(=S)N2CCN(c3ccccn3)CC2)c1	-3	36	3	5	-3	·
CC(C)CCn1c(=O)c(C(=O)N/N=C/c2cccc(F)c2)c(O)c2ccccc21	-27	12	6	13	37*	4
COc1ccc(-c2cnnc(N/N=C/C(C)=C/c3ccccc3)n2)cc1	-4	10	1	-6	7	·
Oc1ccc(-c2nc3ccc4ccccc4c3c3c2CCC3)cc1O	-5	8	33	39	31*	51*
CCOC(=O)C1CCCN(C(=O)c2ccccc2NS(=O)(=O)c2ccc(F)cc2)C1 (stereo unspecified)	-3	-17	-1	-3	0	·
O=C(CN1CCN(c2ccccn2)CC1)Nc1ccc([N+](=O)[O-])cc1C(=O)Nc1ccccc1F	-5	29	4	18	-4	·
Cc1c(NC(=O)c2cccc(NC(=O)Cc3ccc(F)cc3)c2)c(=O)n(-c2ccccc2)n1C	-6	-24	2	11	0	·
CCOc1cc(/C=N\Nc2ccc([N+](=O)[O-])cc2)ccc1OCC(=O)Nc1ccc(C)c(C)c1	-124	25	7	24	44*	66*
COc1ccc(C(C(=O)NCC2CCCO2)N(Cc2cccs2)C(=O)c2snc(C(N)=O)c2N)cc1OC (stereo unspecified)	-3	-42	0	6	-1	·
CCCn1c(N2CCC(Cc3ccccc3)CC2)nc2c1c(=O)[nH]c(=O)n2C	2	33	0	36	5	·
Cc1ccccc1NC(=O)C(C)Sc1nnc(-c2ccncc2)n1CC1CCCO1 (stereo unspecified)	4	23	-2	7	1	·
COc1ccc(C(=O)Nc2cccc(/C=C/c3nc4ccccc4c(=O)[nH]3)c2)cc1	-21	34	5	-1	52*	69*
CCN1C(=O)[C@@H]2[C@@H](c3ccc(-c4ccc(C(C)=O)cc4)c(OC)c3)N3CCCC[C@@]3(C(=O)OC)[C@@H]2C1=O	7	36	3	21	2	·
CCOc1ccccc1NC(=O)Cn1c(=O)n(-c2ccccc2)c(=O)c2oc3ccccc3c21	-8	17	2	0	65*	94*
CC(C)CCOc1ccc(-c2c(=O)n(OCc3ccc([N+](=O)[O-])cc3)c3ccccc3[n+]2[O-])cc1	-3	37	16	18	41*	6
CC(CN1CCCCC1)OC(=O)c1ccc(Cl)cc1 (stereo unspecified)	5	-17	-1	-1	35*	1
CN(C)CCCN(C(=O)CCc1ccccc1)c1nc2ccc(F)cc2s1	31	18	2	10	2	·
COC(=O)c1ccc(CSc2nc3ccccc3c(=O)n2-c2ccccc2)o1	8	-12	-2	17	35*	12
O=C(Nc1ccc(-n2nncc2-c2ccco2)cc1)c1cc2ccccc2oc1=O	1	29	6	8	67*	1
